According to ChEMBL document CHEMBL1127049, “Nonpeptide angiotensin II receptor antagonists. 2. Design, synthesis, and structure-activity relationships of 2-alkyl-4-(1H-pyrrol-1-yl)-1H-imidazole derivatives: profile of 2-propyl-1-[[2'-(1H-tetrazol-5-yl)-[1,1' -biphenyl]-4-yl]-methyl]-4-[2-(trifluoroacetyl)-1H-pyrrol-1-yl]-1H- …” (J Med Chem, 1993):

Columns and labels:
[1] = target: T1, Angiotensin II receptor (AT-1) type-1 (Rattus norvegicus, UniProt P29089+P25095); test: Inhibitory concentration against binding of [125I]angiotensin II to rat liver expressing Angiotensin II receptor
T1 sequence (P29089 whole entry): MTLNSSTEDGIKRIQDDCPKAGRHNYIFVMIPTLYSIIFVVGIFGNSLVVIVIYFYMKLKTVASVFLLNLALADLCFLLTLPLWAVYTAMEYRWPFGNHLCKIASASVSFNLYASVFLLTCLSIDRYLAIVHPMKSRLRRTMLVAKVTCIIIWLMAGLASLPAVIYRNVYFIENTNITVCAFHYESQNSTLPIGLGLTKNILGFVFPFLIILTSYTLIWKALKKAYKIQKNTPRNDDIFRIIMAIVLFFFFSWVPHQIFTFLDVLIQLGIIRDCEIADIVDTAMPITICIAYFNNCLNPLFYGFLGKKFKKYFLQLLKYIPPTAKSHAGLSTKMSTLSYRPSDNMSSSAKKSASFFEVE
T1 sequence (P25095 whole entry): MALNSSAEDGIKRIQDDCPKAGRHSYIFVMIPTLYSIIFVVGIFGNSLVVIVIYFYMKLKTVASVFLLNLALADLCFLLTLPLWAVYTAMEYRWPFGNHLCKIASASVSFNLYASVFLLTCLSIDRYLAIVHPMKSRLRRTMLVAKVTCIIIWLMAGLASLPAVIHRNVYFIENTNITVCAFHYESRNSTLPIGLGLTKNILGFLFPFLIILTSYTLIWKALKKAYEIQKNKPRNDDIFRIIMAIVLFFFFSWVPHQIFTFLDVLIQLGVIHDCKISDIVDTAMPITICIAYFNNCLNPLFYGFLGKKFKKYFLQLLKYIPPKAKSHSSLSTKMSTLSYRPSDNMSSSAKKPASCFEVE
Outline: (§1)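 Rat liver membranes homogenized in 10 mM HEPES pH 7.4 with protease inhibitors, captopril and PMSF. Nonspecific binding defined with 1.0 µM saralasin. No BSA. IC50 by nonlinear fit to mass-action equation from at least five or six concentrations.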

[2] = tested on: Rattus norvegicus; test: Effect on mean arterial pressure after oral dosing at 10 mg/kg to renal hypertensive rats; type: functional, Artery
Outline: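 Male Sprague-Dawley rats, bilateral renal artery clipping at 5 weeks, used 10-12 weeks later; aortic cannula to neck, 48 h recovery; rats with mean BP <150 mmHg excluded. Compound suspended in 0.5% methocel in water, oral gavage 10 mg/kg in 2 mL/kg to conscious rats (n = 5-6). BP and heart rate recorded continuously, averaged over 30-min intervals.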

[3] = tested on: Rattus norvegicus; test: Tested in vivo for effective dose (iv) that produces inhibition of pressor response to Angiotensin II in conscious normotensive rats; type: functional
[4] = target: T1, Angiotensin II receptor (AT-1) type-1; test: Tested for inhibitory concentration against AT1 receptor binding affinity in rat liver; outline: as §1

IC50 [1] [nM] | IC50 [4] [nM] | SMILES | Change in BP [2] | ED50 [3] [µg/min/kg]
25.1 |  | CCCc1nc(-n2ccc(C(=O)O)c2)c(C(=O)O)n1Cc1ccc(-c2ccccc2-c2nn[nH]n2)cc1 |  | 
53.3 |  | CCCc1nc(-n2cccc2C(=O)OC)c(C#N)n1Cc1ccc(-c2ccccc2-c2nn[nH]n2)cc1 |  | 
2.8 |  | CCCc1nc(-n2cccc2)c(/C=C(\C)C(=O)OCC)n1Cc1ccc(-c2ccccc2-c2nn[nH]n2)cc1 | -12 | 
2.37 |  | CCCCc1nc(-n2cccc2C(=O)C(F)(F)F)c(C(=O)O)n1Cc1ccc(-c2ccccc2-c2nn[nH]n2)cc1 | -16 | 
3.64 |  | CCCc1nc(-n2cccc2C(=O)C(F)(F)F)c(C(=O)OC)n1Cc1ccc(-c2ccccc2-c2nn[nH]n2)cc1 | -28 | 36
65.5 |  | COC(=O)c1c(-n2c(C)ccc2C)nc(C2CC2)n1Cc1ccc(-c2ccccc2-c2nn[nH]n2)cc1 |  | 
23.3 |  | CCCCc1nc(-n2cccc2)c(C(=O)c2ccccc2)n1Cc1ccc(-c2ccccc2-c2nn[nH]n2)cc1 |  | 
2.81 |  | Cc1ccc(C)n1-c1nc(C2CC2)n(Cc2ccc(-c3ccccc3-c3nn[nH]n3)cc2)c1C(=O)O | -11 | 
209 |  | CCCCc1nc(-n2cccc2)c(C#N)n1Cc1ccc(-c2ccccc2-c2nn[nH]n2)cc1 |  | 
13.7 |  | CCCc1nc(-n2c(C)ccc2C)c(C=O)n1Cc1ccc(-c2ccccc2-c2nn[nH]n2)cc1 |  | 
21.6 |  | CCCc1nc(-n2c(C)ccc2C)c(/C=C/C(=O)OC)n1Cc1ccc(-c2ccccc2-c2nn[nH]n2)cc1 |  | 
1.37 |  | CCCc1nc(-n2ccc(C(=O)OC)c2C)c(C(=O)O)n1Cc1ccc(-c2ccccc2-c2nn[nH]n2)cc1 |  | 
15.1 |  | CCCc1nc(-n2c(C)ccc2CCC)c(C(=O)OC)n1Cc1ccc(-c2ccccc2-c2nn[nH]n2)cc1 |  | 
3.93 |  | CCCc1nc(-n2c(Cl)ccc2Cl)c(C(=O)OCC)n1Cc1ccc(-c2ccccc2-c2nn[nH]n2)cc1 |  | 
4 |  | CCCc1nc(-n2cccc2)c(/C=C/C(=O)O)n1Cc1ccc(-c2ccccc2-c2nn[nH]n2)cc1 |  | 
11 |  | CCCc1nc(-n2ccc(C(=O)O)c2C)c(C(=O)O)n1Cc1ccc(-c2ccccc2-c2nn[nH]n2)cc1 |  | 
188 |  | CCCc1nc(-n2c(C)ccc2C)c(C#N)n1Cc1ccc(-c2ccccc2-c2nn[nH]n2)cc1 |  | 
332 |  | CCCc1nc(-n2cccc2)c(C#N)n1Cc1ccc(-c2ccccc2-c2nn[nH]n2)cc1 |  | 
0.58 |  | CCCc1nc(-n2cccc2C(=O)C(F)(F)F)c(C(=O)O)n1Cc1ccc(-c2ccccc2-c2nn[nH]n2)cc1 | -29 | 6.23
 |  | CCCCc1nc(Cl)c(C(=O)O)n1Cc1ccc(-c2ccccc2-c2nn[nH]n2)cc1 [CARBOXYLIC ACID METABOLITE] | -22 | 13.6
 |  | CCCCc1nc(Cl)c(CO)n1Cc1ccc(-c2ccccc2-c2nnn[nH]2)cc1 [LOSARTAN] | -27 | 75.9
22 |  | CCCc1nc(-n2ccc(C(=O)OCC)c2)c(C(=O)O)n1Cc1ccc(-c2ccccc2-c2nn[nH]n2)cc1 |  | 
23.8 |  | CCCc1nc(-n2c(C)ccc2C)c(CO)n1Cc1ccc(-c2ccccc2-c2nn[nH]n2)cc1 |  | 

IC50 [1] [nM] | IC50 [4] [nM] | SMILES | Change in BP [2] | ED50 [3] [µg/min/kg]
233 |  | CCCc1nc(-n2cccc2C(O)C(F)(F)F)c(C#N)n1Cc1ccc(-c2ccccc2-c2nn[nH]n2)cc1 (stereo not given) |  | 
20.9 |  | CCCc1nc(-n2c(C)ccc2C)c(C(=O)OC)n1Cc1ccc(-c2ccccc2-c2nn[nH]n2)cc1 | -8 | 
27 |  | CCCCc1nc(-n2cccc2)cn1Cc1ccc(-c2ccccc2-c2nn[nH]n2)cc1 |  | 
 | 3.4 | CCCc1nc(C(F)(F)C(F)(F)F)c(C(=O)O)n1Cc1ccc(-c2ccccc2-c2nn[nH]n2)cc1 |  | 
171 |  | CCCc1nc(-n2cccc2C(=O)C(F)(F)F)c(C#N)n1Cc1ccc(-c2ccccc2-c2nn[nH]n2)cc1 |  | 
11.2 |  | CCCc1nc(-n2cccc2C(=O)O)c(C(=O)O)n1Cc1ccc(-c2ccccc2-c2nn[nH]n2)cc1 |  | 
0.9 |  | CCCc1nc(-n2c(C)ccc2CCC)c(C(=O)O)n1Cc1ccc(-c2ccccc2-c2nn[nH]n2)cc1 | -6 | 
5.6 |  | CCCc1nc(-n2cccc2)cn1Cc1ccc(-c2ccccc2-c2nn[nH]n2)cc1 |  | 
3.57 |  | CCCCc1nc(-n2cccc2C(=O)C(F)(F)F)c(C(=O)OC)n1Cc1ccc(-c2ccccc2-c2nn[nH]n2)cc1 | -19 | 
8.76 |  | CCCc1nc(-n2cccc2C(=O)O)c(C(N)=O)n1Cc1ccc(-c2ccccc2-c2nn[nH]n2)cc1 |  | 
0.8 |  | CCCc1nc(-n2cccc2C=O)c(C(=O)O)n1Cc1ccc(-c2ccccc2-c2nn[nH]n2)cc1 |  | 
103 |  | CCCc1nc(-n2cccc2C(=O)O)c(C#N)n1Cc1ccc(-c2ccccc2-c2nn[nH]n2)cc1 |  | 
12.2 |  | CCCc1nc(-n2cccc2)c(C(=O)OCC)n1Cc1ccc(-c2ccccc2-c2nn[nH]n2)cc1 | -22 | 
1.71 |  | CCCc1nc(-n2cccc2)c(C(=O)O)n1Cc1ccc(-c2ccccc2-c2nn[nH]n2)cc1 | -25 | 27
3.32 |  | CCCc1nc(-n2c(C)ccc2C)c(/C=C/C(=O)O)n1Cc1ccc(-c2ccccc2-c2nn[nH]n2)cc1 | -8 | 16.4
0.14 |  | CCCc1nc(-n2c(Cl)ccc2Cl)c(C(=O)O)n1Cc1ccc(-c2ccccc2-c2nn[nH]n2)cc1 |  | 
1.57 |  | CCCCc1nc(-n2cccc2)c(C(=O)O)n1Cc1ccc(-c2ccccc2-c2nn[nH]n2)cc1 | -27 | 38
18.8 |  | CCCc1nc(-n2ccc(C(=O)OC)c2C)c(C(=O)OC)n1Cc1ccc(-c2ccccc2-c2nn[nH]n2)cc1 |  | 
0.82 |  | CCCc1nc(-n2c(C)ccc2C)c(C(=O)O)n1Cc1ccc(-c2ccccc2-c2nn[nH]n2)cc1 | -26 | 
1.04 |  | CCCc1nc(-n2cccc2C(O)C(F)(F)F)c(C(=O)O)n1Cc1ccc(-c2ccccc2-c2nn[nH]n2)cc1 (stereo not given) |  | 
2.5 |  | CCCc1nc(-n2cccc2)c(/C=C(\C)C(=O)O)n1Cc1ccc(-c2ccccc2-c2nn[nH]n2)cc1 |  | 
158 |  | CCCc1nc(-n2ccc(C(=O)OCC)c2)c(C(=O)OC)n1Cc1ccc(-c2ccccc2-c2nn[nH]n2)cc1 |  | 
